# core dimer inh: inhibitors of HCV core protein dimerization, primary screen, biochemical, TR-FRET, high-throughput | TR-FRET GST/Flag-core106 dimerization, 1536-well | inhibition, % at 5 µM | 300,000 tested, 0.33% active | AID 1899, 2009;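 active = inhibition above the mean of all tested compounds plus 3 SD, set per screening campaign, cut at about 45% in these data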
#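 Assay system: tagged HCV core106 pair (GST and Flag); medium: KF-containing HEPES buffer, pH 7.45, DTT, CHAPS, BSA; also added: Eu donor and XL665 acceptor anti-tag antibodies; dosing: 5 µM single dose; timing: compound-protein-antibody incubation 4 h at 22.5 °C; signal: TR-FRET 671 and 617 nm emission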
# rCAG binder-1: binders of r(CAG) RNA repeats, primary screen, biochemical, fluorescence; inhibition, % at 3 µM; r(CAG) RNA repeat, TO-PRO-1 dye displacement fluorescence; AID 651821, 2012; 370,000 tested, 1.3% active;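 active = inhibition above the plate cutoff, the mean of all test compounds on that plate plus 3 SD, cut at about 35% in these data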;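 note: 0% = DMSO alone and 100% = 100 µM mitoxantrone as full dye displacement; higher means more dye released from RNA so lower well fluorescence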
# ABHD5 PLIN5 PPI: ABHD5-PLIN5 interaction inhibitors, primary screen, cell lysate, split luciferase complementation, luminescence | Split G. princeps luciferase complementation, 4 h | inhibition, % at 4 µM | 360,000 tested, 0.78% active;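 active = inhibition above the mean inhibition across every tested compound plus 3 SD, cut at about 22% in these data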;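 note: 0% = DMSO only wells and the 100% control is not disclosed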
# Target sequence (Q00G26 whole entry, looked up): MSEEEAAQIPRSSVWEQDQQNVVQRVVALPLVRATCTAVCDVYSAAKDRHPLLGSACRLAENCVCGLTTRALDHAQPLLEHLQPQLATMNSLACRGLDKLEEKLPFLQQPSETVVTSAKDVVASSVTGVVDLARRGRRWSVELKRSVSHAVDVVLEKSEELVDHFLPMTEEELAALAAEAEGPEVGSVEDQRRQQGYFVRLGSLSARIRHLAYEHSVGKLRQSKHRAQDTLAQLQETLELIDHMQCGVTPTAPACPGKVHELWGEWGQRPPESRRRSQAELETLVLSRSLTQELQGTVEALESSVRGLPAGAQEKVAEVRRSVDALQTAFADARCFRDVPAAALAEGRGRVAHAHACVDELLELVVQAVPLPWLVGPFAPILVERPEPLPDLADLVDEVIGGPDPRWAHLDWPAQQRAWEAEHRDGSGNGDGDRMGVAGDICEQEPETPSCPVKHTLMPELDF
# Target sequence (Q8WTS1 whole entry, looked up): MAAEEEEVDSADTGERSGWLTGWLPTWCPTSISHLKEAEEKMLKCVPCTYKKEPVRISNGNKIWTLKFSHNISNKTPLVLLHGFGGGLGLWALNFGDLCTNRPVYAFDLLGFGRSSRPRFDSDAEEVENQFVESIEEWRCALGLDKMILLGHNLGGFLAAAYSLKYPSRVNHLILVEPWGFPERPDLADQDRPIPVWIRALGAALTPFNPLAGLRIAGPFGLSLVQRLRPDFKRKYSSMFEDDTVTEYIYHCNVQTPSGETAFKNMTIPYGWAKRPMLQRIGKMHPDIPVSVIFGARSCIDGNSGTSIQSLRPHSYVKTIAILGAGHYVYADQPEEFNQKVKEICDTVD
# NadD block: inhibitors of S. aureus NadD, primary screen, biochemical, colorimetric, uHTS | Nicotinate-nucleotide adenylyltransferase NadD (Staphylococcus aureus N315) | purified NadD enzyme, colorimetric absorbance read-out | inhibition, % at 20 µM | 360,000 tested, 0.78% active | AID 602399, 2012; in the data active = inhibition above about 26%
# rCAG bind conf: small molecules binding CAG repeat RNA – biochemical, fluorescence, confirmation; shares compounds with rCAG binder-1; inhibition, % at 3 µM; 4,300 tested, 70% active; r(CAG) RNA repeat, TO-PRO-1 dye displacement fluorescence;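 active = inhibition above a per-plate cutoff, the mean inhibition of sample wells plus 3 SD, cut at about 35% in these data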;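 note: loss of TO-PRO-1 fluorescence as compound displaces dye from 1x1 AA loop RNA; 0% = DMSO only wells and 100% = 100 µM mitoxantrone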
# DNA CAG counter: displacement of TO-PRO-1 from CAG DNA duplex, counter-screen for rCAG RNA repeat binder project, biochemical, fluorescence, TO-PRO-1 dye, d(CAG) DNA oligo; inhibition, % at 3 µM; d(CAG) DNA oligo TO-PRO-1 dye displacement; shares compounds with rCAG binder-1; 4,300 tested, 94% active;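 active = inhibition above its plate's cutoff, the mean test-well inhibition plus 3 SD, cut at about 4.8% in these data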;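 note: 0% = DNA dye mix with DMSO and 100% = 100 µM mitoxantrone; hits displace the dye from DNA and so lower well fluorescence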
# dCAG dye DR: inhibitors of DNA CAG/GTC TO-PRO-1 complex, dose response, counter-screen for rCAG RNA repeat binder project, biochemical, fluorescence, TO-PRO-1 dye | DNA CAG/GTC duplex TO-PRO-1 dye displacement fluorescence | shares compounds with rCAG binder-1 | IC50, µM | 250 tested, 20% active; in the data active = IC50 below about 10 µM
# dCAG DNA bind: TO-PRO-1 dye complex inhibitors on d(CAG) DNA, dose response, counter-screen, biochemical, fluorescence, late stage; shares compounds with rCAG binder-1; d(CAG) DNA duplex TO-PRO-1 dye displacement; IC50, µM; 30 tested, 80% active
# rCAG binder-2: molecules binding r(CAG) RNA repeats, late stage dose response, late-stage follow-up, biochemical, fluorescence, dose response, powder samples. shares compounds with rCAG binder-1. r(CAG) RNA TO-PRO-1 dye displacement. IC50, µM. 30 tested, 100% active. AID 720651, 2013
# The depositor's hits bear a star; i = inactive; . = no result shown. The list is not random: actives were taken first. Their share in the collection is about 2.6%. Unless noted, the rule behind the calls is not given here.
SMILES,core dimer inh,rCAG binder-1,ABHD5 PLIN5 PPI,NadD block,rCAG bind conf,DNA CAG counter,others
COC(=O)[C@]12C[C@H](CC(=O)NCc3cccs3)C(=O)N(Cc3cccc4ccccc34)C1=C[C@H](COCc1ccccc1)O[C@@H]2C,.,13,.,.,.,.,
CCCC1=NN2C(=N)/C(=C\c3cc(C)n(Cc4ccccc4)c3C)C(=O)N=C2S1,13,17,-31,8,.,.,
CNc1ccccc1C(=O)OC(C)C(=O)Nc1ccc(S(=O)(=O)N2CCCC2)cc1 (configuration not stated),10,7,-16,10,.,.,
Cc1cccc(NC(=S)N/N=C/c2ccc([N+](=O)[O-])s2)c1,11,36*,-9,16,18,11*,
CCc1nnc(NC(=O)c2cc(OC)c(OC)cc2[N+](=O)[O-])s1,3,-1,-2,-3,.,.,
Nc1cc2cccnc2cc1Cl,.,41*,-29,0,5,1,
COc1ccc(/C=C2/SC(=O)N(NS(=O)(=O)c3ccccc3)C2=S)cc1OC,-15,69*,-14,0,58*,23*,
CCc1cc2c(-c3ccccc3)cc(=O)oc2cc1OCC(C)=O,-1,-2,3,1,.,.,
O=S1(=O)CC(N2CCC(c3ccccc3)CC2)CN1Cc1cn(Cc2ccc(C(F)(F)F)cc2)nn1 (configuration not stated),.,-1,.,.,.,.,
CC(C)(C)c1ccc(C(=O)N/C(=C\c2ccco2)C(=O)Nc2ccccc2C(=O)O)cc1,-3,62*,0,5,68*,29*,
COc1cc(C=Nn2c(-c3cc(C)[nH]n3)n[nH]c2=S)cc(Br)c1O,.,3,.,.,.,.,
CCOc1cc(/C=N/N=C2/NC(=O)C(CC(=O)O)S2)ccc1OS(=O)(=O)c1ccc(C)cc1 (configuration not stated),.,56*,-3,6,36*,9.7*,
CC(C)(C)OC(=O)C1=CC[C@@H](c2ccc(Cl)c(Cl)c2)N(S(=O)(=O)c2ccc(F)cc2)[C@H]1c1cccc(F)c1,.,3,3,-1,.,.,
O=C(O)c1cccc(-c2ccc(/C=c3/sc4nc5ccccc5n4c3=O)o2)c1,5,28,-1,6,.,.,
CC/C(=N\NC(=O)Cc1ccc(Br)cc1)c1cccs1,.,5,-2,-5,.,.,
COc1ccc(/C=C2/SC(=S)N(NS(=O)(=O)c3ccc(C)cc3)C2=O)cc1,-1,84*,-6,20,84*,47*,
CSc1ccc(/C=C(\C(=O)O)c2ccc(S(=O)(=O)N3CCCC3)s2)cc1,.,39*,-5,0,32,10*,
O=C(OC1CCOC1=O)c1cccc(S(=O)(=O)Nc2cccc(Cl)c2)c1 (configuration not stated),13,35*,1,-4,24,9.1*,
Cc1ccc(C)c(N(C(=O)Cn2nnc(-c3cccs3)n2)C(C(=O)NC2CCCC2)c2ccncc2)c1 (configuration not stated),1,-4,0,7,.,.,
Cc1cccc(NC(=O)COc2ccc(/C=C\c3[nH]c(=O)[nH]c(=O)c3[N+](=O)[O-])cc2)c1,24,87*,3,23,87*,66*,
COc1ccc2nc(NNC(=O)c3cc(=O)c4ccccc4o3)sc2c1,2,36*,-4,26,55*,19*,
C/C(=N\NC(=O)c1cccc(S(=O)(=O)Nc2ccccc2Cl)c1)c1ccco1,9,48*,2,-1,18,6.8*,
C=CCN1C[C@H](COC(=O)c2cccc(OC)c2)Oc2cccc(F)c2S1(=O)=O,.,1,.,.,.,.,
O=C(NC(NC(=S)Nc1ccccc1Cl)C(Cl)(Cl)Cl)c1cccc(Cl)c1 (configuration not stated),9,18,-1,16,.,.,
O=[N+]([O-])c1ccccc1N/N=C\c1ccccc1F,2,3,-14,-2,.,.,
SMILES,core dimer inh,rCAG binder-1,ABHD5 PLIN5 PPI,NadD block,rCAG bind conf,DNA CAG counter,others
COC(=O)[C@]12C[C@H](CC(=O)NCC34CC5CC(CC(C5)C3)C4)C(=O)N(CCC3=CCCCC3)C1=C[C@H](C(C)C)O[C@@H]2C1CC1,.,9,.,.,.,.,
Cc1cc(N2CCN(C(=O)Oc3ccc(-c4ccccc4)cn3)CC2)c2ccccc2n1,.,4,.,.,.,.,
CCCCCCn1cc(CN2CC(N3CCN(Cc4cccc(C)c4)CC3)CS2(=O)=O)nn1 (configuration not stated),.,-1,-1,-4,.,.,
O=C(Nc1ccc(S(=O)(=O)Nc2nccs2)cc1)c1ccc(F)c(S(=O)(=O)N2CCOCC2)c1,4,45*,1,7,37*,16*,
O=C(CSc1ccc(-c2ccco2)nn1)c1ccc(F)cc1,17,37*,16,7,9,4,
O=C(O)COc1ccc(Br)cc1/C=C1/SC(=O)N(CC(=O)N2CCCC2)C1=O,-5,20,4,0,.,.,
CCc1ccc(NC(=O)C(C)Sc2nc(-c3ccco3)c(C#N)c(=O)[nH]2)cc1 (configuration not stated),10,79*,-1,4,70*,33*,dCAG dye DR=9.7*;dCAG DNA bind=3.3*;rCAG binder-2=1.1*
Cc1cc(-n2c(C)cc(C(=O)CSc3[nH]c(=O)cc(C(F)(F)F)c3C#N)c2C)no1,.,42*,1,11,38*,9.1*,
CC(C)n1c(O)c(N=Nc2ccc(Cl)c(C(=O)O)c2)c2ccccc21,-1,38*,5,-6,36*,9.0*,
CC1(C)CC(NC(=O)c2cc(COc3cccc(C(F)(F)F)c3)on2)CCO1 (configuration not stated),5,-7,-4,-13,.,.,
Cc1cc(-c2n[nH]c(=S)n2N=Cc2ccc(OCc3ccccc3)cc2)n[nH]1,.,35*,.,.,40*,9.8*,
C=CCSc1nnc(-c2ccccc2N=Cc2c(C)[nH]n(-c3ccccc3)c2=O)c(=O)[nH]1,2,41*,-2,9,33,9.6*,
CC(C)(C)c1ccc(S(=O)(=O)NCC(=O)N2CCN(c3ncccn3)CC2)cc1,.,1,.,.,.,.,
COC(=O)c1cc(=O)n(Cc2ccc3c(c2)OCO3)c(=Nc2ccc(F)cc2)s1,11,2,2,0,.,.,
Cc1cccc(NC(=O)C2CCN(S(=O)(=O)c3cccc4nsnc34)CC2)n1,5,-3,-1,10,.,.,
Cc1ccc(S(=O)(=O)N2CCOCC2)cc1C(=O)Nc1ccc(S(=O)(=O)Nc2nccs2)cc1,0,39*,-2,-1,26,12*,

# Assay outcomes deposited in PubChem BioAssay by several laboratories.
